Assay results from different studies.
pIC50: −log10 of the molar value. Values after ≈ are worked out from the molar mass of the structure shown.

COc1cccc(/C=N/N2C(=O)c3ccccc3NC2c2cccc(OC)c2O)c1O (stereo not shown) — MIC (Mycobacterium tuberculosis; microbial growth; ATCC25177 H37RA; 14 days): > 128 µg/mL
CCOC(=O)C1=C(C)NC(=O)NC1c1cn(-c2ccccc2)nc1-c1ccccc1 (stereo not shown) — MIC (Mycobacterium tuberculosis; microbial growth; resazurin; H37RV): 62.1 µM
Cc1sc2c(c1C)C(c1ccc(Cl)cc1)=N[C@@H](CC(=O)OC(C)(C)C)c1nnc(C)n1-2 — pIC50 (Ramos; cell growth or viability; ATP luminescence; 72 h): 6.26
NNC(=O)c1ccncc1 — MIC (Mycobacterium tuberculosis; microbial growth; ATCC25177 H37RA; 14 days): 8 µg/mL
COc1c(N2CC3CCCN(C(=O)OC(C)(C)C)C3C2)c(F)cc2c(=O)c(C(=O)OCc3cnc([N+](=O)[O-])s3)cn(C3CC3)c12 (stereo not shown) — MIC (Mycobacterium tuberculosis; microbial growth; H37RV): > 8 µM
Cn1c(COc2ccc3nc4ccc(=O)cc-4oc3c2)cnc1[N+](=O)[O-] — MIC90 (Mycobacterium tuberculosis; microbial growth; 7 days): > 256 µM
CCOC(=O)C1=C(C)NC(=NN)NC1c1ccc(F)cc1 (stereo not shown) — MIC (Mycobacterium tuberculosis; microbial growth; resazurin; H37RV): 85.5 µM
C1N2CN3CN1CP(C2)C3.Cc1cc(C)n(C(C(=O)OC(C)C)n2nc(C)cc2C)n1.F[P-](F)(F)(F)(F)F.[Cu+] — pIC50 (A-431; cell growth or viability; MTT; 72 h): 4.95
CC[C@@]1(O)C(=O)OCc2c1cc1n(c2=O)Cc2cc3ccccc3nc2-1 — pIC50 (HepG2; cell growth or viability; MTT; 48 h): 5.00
Cc1cc(C(=O)O)ccc1-c1c2ccc(=O)cc-2oc2cc(OCc3ccc([N+](=O)[O-])o3)ccc12 — MIC90 (Mycobacterium tuberculosis; microbial growth; 7 days): 240 µM (≈ 113 µg/mL)
N.N.[Cl][Pt][Cl] — pIC50 (A-431; cell growth or viability; MTT; 72 h): 5.68
CCOC(=O)C1=C(C)N(C(C)=O)C(=O)NC1c1cn(-c2ccccc2)nc1-c1ccccc1 (stereo not shown) — MIC (Mycobacterium tuberculosis; microbial growth; resazurin; H37RV): 56.2 µM
Cn1c([N+](=O)[O-])cnc1COc1ccc2nc3ccc(=O)cc-3oc2c1 — MIC90 (Mycobacterium tuberculosis; microbial growth; 7 days): > 256 µM
